{"data": "Measurements pooled from the literature", "target": "Casein kinase I isoform epsilon (CSNK1E, Homo sapiens, UniProt P49674)", "note": "Compare with care: the assays were run in different laboratories."}
{"Structure (SMILES)": "O=C(Nc1cnn(-c2csc(C(=O)NC3COC3)c2)c1)Nc1ccccc1Cl", "test": "enzyme activity, inhibitor", "setting": "5 µM", "measurement": "remaining activity", "value": "89.6%"}
{"Structure (SMILES)": "O=C(N1CCS(=O)(=O)CC1)N1C[C@H](c2ccc(OC(F)(F)F)cc2)C[C@H](c2nc(C3CC3)no2)C1", "test": "cell-free assay, competition with immobilised ligand", "setting": "1 µM", "measurement": "remaining binding", "value": "100%"}
{"Structure (SMILES)": "CC/C(=N\\NC(=O)NCc1cccc(O)c1)c1ccc(O)c(C)c1O", "test": "enzyme activity, inhibitor", "setting": "0.1 µM", "measurement": "inhibition", "value": "3.6%"}
{"Structure (SMILES)": "C[C@@H]1CCN(C(=O)CC#N)C[C@@H]1N(C)c1ncnc2[nH]ccc12", "test": "enzyme activity, inhibitor", "setting": "0.5 µM", "measurement": "remaining activity", "value": "101%"}
{"Structure (SMILES)": "COc1cc2ncnc(Nc3ccc(Oc4ccccc4)cc3C)c2cc1OC", "test": "enzyme activity, inhibitor", "setting": "1 µM", "measurement": "inhibition", "value": "2%"}
{"Structure (SMILES)": "O=C(NCCCNc1nc(Nc2cccc(NC(=O)N3CCCC3)c2)ncc1I)c1cccs1", "test": "enzyme activity, inhibitor", "setting": "1 µM", "measurement": "inhibition", "value": "-16%"}
{"Structure (SMILES)": "O=c1c2ccccc2[nH]c(=S)n1CCN1CCC(=C(c2ccc(F)cc2)c2ccc(F)cc2)CC1", "test": "enzyme activity, inhibitor", "setting": "0.5 µM", "measurement": "remaining activity", "value": "100%"}
{"Structure (SMILES)": "CN(C)C(=O)Cn1cc(-c2nc(C3(c4ccc(-c5cnc(N)nc5)cc4)CC3)no2)cn1", "test": "cell-free assay, competition with immobilised ligand", "setting": "1 µM", "measurement": "remaining binding", "value": "100%"}
{"Structure (SMILES)": "Cn1c2c(c3ccccc31)C(C#N)C(C)(C)NC2=O (stereo not shown)", "test": "thermal stability, DSF", "setting": "10 µM", "measurement": "ΔTm", "value": "0.8 °C"}
{"Structure (SMILES)": "CS(=O)(=O)CCNCc1ccc(-c2ccc3ncnc(Nc4ccc(OCc5cccc(F)c5)c(Cl)c4)c3c2)o1", "test": "enzyme activity", "setting": "0.5 µM", "measurement": "remaining activity", "value": "99.4%"}
{"Structure (SMILES)": "O=C(O)c1cc(-c2ccc(C3CCNCC3)cc2)c2ccc(-c3ccc(C(F)(F)F)cc3)cc2c1", "test": "cell-free assay, competition with immobilised ligand", "setting": "1 µM", "measurement": "remaining binding", "value": "100%"}
{"Structure (SMILES)": "Cn1c2c(Cl)c(Cl)ccc2c2cc[nH]c(=O)c21", "test": "thermal stability, DSF", "setting": "10 µM", "measurement": "ΔTm", "value": "1 °C"}
{"Structure (SMILES)": "CCS(=O)(=O)c1cc2cc(C[C@@](O)(CC(C)(C)c3ccc(F)cc3C(N)=O)C(F)(F)F)[nH]c2cn1", "test": "cell-free assay, competition with immobilised ligand", "setting": "1 µM", "measurement": "remaining binding", "value": "97%"}
{"Structure (SMILES)": "Nc1ncnc2occ(-c3ccc(NC(=O)Nc4cc(C(F)(F)F)ccc4F)cc3)c12", "test": "enzyme activity, inhibitor", "setting": "20 µM", "measurement": "remaining activity", "value": "0.65%"}
{"Structure (SMILES)": "N#CCCc1ccc2c(c1)-c1[nH]c3ccc([N+](=O)[O-])cc3c1CC(=O)N2", "test": "cell-free assay", "setting": "0.5 µM", "measurement": "remaining signal", "value": "91.4%"}
{"Structure (SMILES)": "Cn1c2c(c3ccc(Cl)c(Cl)c31)C(C#N)C1(CCOCC1)NC2=O (stereo not shown)", "test": "thermal stability, DSF", "setting": "10 µM", "measurement": "ΔTm", "value": "0.4 °C"}
{"Structure (SMILES)": "O=c1cc(-c2cccc3c2Sc2ccccc2S3)oc(N2CCOCC2)c1", "test": "enzyme activity, inhibitor", "setting": "0.5 µM", "measurement": "remaining activity", "value": "104%"}
{"Structure (SMILES)": "CC(C)(C)c1nc(-c2cccc(NS(=O)(=O)c3c(F)cccc3F)c2F)c(-c2ccnc(N)n2)s1", "test": "enzyme activity, inhibitor, radiometric", "setting": "1 µM", "measurement": "remaining activity", "value": "89%"}
{"Structure (SMILES)": "CC(C)(O)c1cncc(-c2nc3ccc(F)cc3n2C2CC2)c1", "test": "cell-free assay, competition with immobilised ligand", "setting": "1 µM", "measurement": "remaining binding", "value": "100%"}
{"Structure (SMILES)": "CCN(CC)CCNC(=O)c1c(C)[nH]c(/C=C2\\C(=O)Nc3ccc(Cl)cc32)c1C", "test": "enzyme activity, inhibitor", "setting": "0.5 µM", "measurement": "remaining activity", "value": "46.7%"}
{"Structure (SMILES)": "CN([C@@H]1CCc2c(CC(=O)O)c3ccccc3n2C1)S(=O)(=O)c1ccc(F)cc1", "test": "cell-free assay, competition with immobilised ligand", "setting": "1 µM", "measurement": "remaining binding", "value": "90%"}
{"Structure (SMILES)": "Cc1ccc(NC(=O)c2ccc(CN3CCN(C)CC3)cc2)cc1Nc1nccc(-c2cccnc2)n1", "test": "enzyme activity, inhibitor", "setting": "0.5 µM", "measurement": "activity vs control", "value": "92.4%"}
